Assay: Peroxynitrite scavenging activity assessed as inhibition of DHR 123 oxidation after 5 mins in presence of SIN-1 by fluorescence assay
Format: functional
Method in brief: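 ONOO− generated by decomposition of SIN-1 (10 μM) in buffer of 90 mM NaCl, 50 mM Na3PO4, 5 mM KCl, 100 μM DTPA, pH 7.4 (N2-purged, on ice), with DHR 123 working solution 5 μM. Fluorescence read (ex 480/em 530 nm) 5 min after treatment with and without SIN-1. Final minus background intensity gives % inhibition of oxidation; IC50, mean ± SD, three independent experiments. DL-penicillamine positive control.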

Point of comparison: `O=C(OC1C[C@@]2(O)COC3C[C@@H](O[C@@H]4O[C@H](CO)[C@@H](O)[C@H](O)[C@H]4O)[C@H]2[C@H]1C3)c1ccc(O)cc1` (some centres undefined), IC50 76.7 µM. Against it:
- COc1ccc(C(=O)O[C@H]2[C@@H]3C=CO[C@@H](O[C@@H]4O[C@H](CO)[C@@H](O)[C@H](O)[C@H]4O)[C@@H]3[C@@]3(CO)O[C@@H]23)cc1OC — higher, > 100 µM
- COc1cc(/C=C/C(=O)O[C@H]2[C@@H]3C=CO[C@@H](O[C@@H]4O[C@H](CO)[C@@H](O)[C@H](O)[C@H]4O)[C@@H]3[C@@]3(CO)O[C@@H]23)ccc1O — 48-fold lower, 1.6 µM
- COc1cc(/C=C/C(=O)O[C@@H]2C[C@@](O)(CO)[C@H]3[C@H](O[C@@H]4O[C@H](CO)[C@@H](O)[C@H](O)[C@H]4O)OC=C[C@H]32)ccc1O — 38-fold lower, 2 µM
- O=C(O[C@H]1[C@@H]2CCO[C@@H](O[C@@H]3O[C@H](CO)[C@@H](O)[C@H](O)[C@H]3O)[C@@H]2[C@@]2(CO)O[C@@H]12)c1ccc(O)cc1 — within 1.5-fold, 58.4 µM
- COc1cc(CCO[C@@H]2O[C@H](CO)[C@@H](O)[C@H](O[C@@H]3O[C@H](C)[C@@H](O)[C@H](O)[C@H]3O)[C@H]2O)ccc1O — 10-fold lower, 7.7 µM
- COc1cc(/C=C/C(=O)OC[C@H]2O[C@@H](Oc3ccc(O)cc3OC)[C@H](O)[C@@H](O)[C@@H]2O)ccc1O — 160-fold lower, 0.48 µM
- COc1cc(/C=C/C(=O)OC[C@H]2O[C@@H](Oc3ccc(CO)cc3OC)[C@H](O)[C@@H](O)[C@@H]2O)ccc1O — 450-fold lower, 0.17 µM
- COc1ccc(/C=C/C(=O)O[C@H]2[C@@H]3C=CO[C@@H](O[C@@H]4O[C@H](CO)[C@@H](O)[C@H](O)[C@H]4O)[C@@H]3[C@@]3(CO)O[C@@H]23)cc1 — within 1.5-fold, 78.5 µM
- COc1cc(/C=C/C(=O)O[C@H]2[C@@H]3CCO[C@@H](O[C@@H]4O[C@H](CO)[C@@H](O)[C@H](O)[C@H]4O)[C@@H]3[C@@]3(CO)O[C@@H]23)ccc1O — 35-fold lower, 2.2 µM
- COc1cc(/C=C/C(=O)OC[C@H]2O[C@@H](OC[C@@H]3c4cc(/C=C/C=O)cc(OC)c4O[C@H]3c3ccc(O)c(OC)c3)[C@H](O)[C@@H](O)[C@@H]2O)ccc1O — 97-fold lower, 0.79 µM
- O=C(OC[C@@]1(O)CO[C@@H](O[C@H]2[C@H](OCCc3ccc(O)cc3)O[C@H](CO)[C@@H](O)[C@@H]2O)[C@@H]1O)c1ccc(O)cc1 — 2.1-fold lower, 36.2 µM
- COc1cc(C(=O)OC[C@@]2(O)CO[C@@H](O[C@H]3[C@H](OCCc4ccc(O)cc4)O[C@H](CO)[C@@H](O)[C@@H]3O)[C@@H]2O)ccc1O — 8.9-fold lower, 8.6 µM
- COC/C=C/c1cc(OC)c2c(c1)[C@H](CO[C@@H]1O[C@H](COC(=O)/C=C/c3ccc(O)c(OC)c3)[C@@H](O)[C@H](O)[C@H]1O)[C@@H](c1ccc(O)c(OC)c1)O2 — 230-fold lower, 0.34 µM
- COc1cc(/C=C/C(=O)OC[C@H]2O[C@@H](O[C@@H]3OC=C[C@H]4[C@H](OC(=O)/C=C/c5ccc(O)c(OC)c5)[C@@H]5O[C@]5(CO)[C@@H]34)[C@H](O)[C@@H](O)[C@@H]2O)ccc1O — 70-fold lower, 1.1 µM
- COc1ccc(/C=C/C(=O)O[C@@H]2C[C@@](O)(CO)[C@H]3[C@H](O[C@@H]4O[C@H](CO)[C@@H](O)[C@H](O)[C@H]4O)OC=C[C@H]32)cc1O — 20-fold lower, 3.9 µM
- COc1ccc(C(=O)O[C@H]2[C@@H]3C=CO[C@@H](O[C@@H]4O[C@H](CO)[C@@H](O)[C@H](O)[C@H]4O)[C@@H]3[C@@]3(CO)O[C@@H]23)cc1 — 2.1-fold lower, 36.4 µM
- O=C(/C=C/c1ccc(O)cc1)OC[C@@]1(O)CO[C@@H](O[C@H]2[C@H](OCCc3ccc(O)cc3)O[C@H](CO)[C@@H](O)[C@@H]2O)[C@@H]1O — 17-fold lower, 4.5 µM
- OC[C@H]1O[C@@H](OCCc2ccc(O)cc2)[C@H](O[C@@H]2OC[C@](O)(CO)[C@H]2O)[C@@H](O)[C@@H]1O — 4.9-fold lower, 15.7 µM
- C[C@]1(O)C[C@@H](OC(=O)c2ccc(O)cc2)[C@@H]2CCO[C@@H](O[C@@H]3O[C@H](CO)[C@@H](O)[C@H](O)[C@H]3O)[C@@H]21 — 9.2-fold lower, 8.3 µM
- COc1cc(/C=C/C(=O)OC[C@]23O[C@H]2[C@@H](OC(=O)/C=C/c2ccc(O)c(OC)c2)[C@@H]2C=CO[C@@H](O[C@@H]4O[C@H](CO)[C@@H](O)[C@H](O)[C@H]4O)[C@@H]23)ccc1O — 87-fold lower, 0.88 µM
- O=C(O[C@@H]1C[C@@](O)(CO)[C@H]2[C@H](O[C@@H]3O[C@H](CO)[C@@H](O)[C@H](O)[C@H]3O)OCC[C@H]21)c1ccc(O)cc1 — 1.9-fold lower, 39.5 µM
- COc1cc(/C=C/C(=O)OC[C@H]2O[C@@H](OCCC3(O)CCC(=O)CC3)[C@H](O)[C@@H](O)[C@@H]2O)ccc1O — 75-fold lower, 1.02 µM
- COc1cc(/C=C/C(=O)OC[C@H]2O[C@@H](OCCc3ccc(O)cc3)[C@H](O)[C@@H](O)[C@@H]2O)ccc1O — 550-fold lower, 0.14 µM
- COc1cc(/C=C/C(=O)OC[C@H]2OC(OC[C@H]3[C@@H](Cc4ccc(O)c(OC)c4)CO[C@@H]3c3ccc(O)c(OC)c3)[C@H](O)[C@@H](O)[C@@H]2O)ccc1O (some centres undefined) — 95-fold lower, 0.81 µM
- CC(C)(S)C(N)C(=O)O (racemic) [DL-PENICILLAMINE] — 23-fold lower, 3.4 µM
- O=C(O[C@H]1[C@@H]2C=CO[C@@H](O[C@@H]3O[C@H](CO)[C@@H](O)[C@H](O)[C@H]3O)[C@@H]2[C@@]2(CO)O[C@@H]12)c1ccc(O)cc1 [CATALPOSIDE] — higher, > 100 µM
- COc1cc(C(=O)O[C@H]2[C@@H]3C=CO[C@@H](O[C@@H]4O[C@H](CO)[C@@H](O)[C@H](O)[C@H]4O)[C@@H]3[C@@]3(CO)O[C@@H]23)ccc1O [PICROSIDE II] — 13-fold lower, 6 µM
- O=C(/C=C/c1ccc(O)cc1)O[C@H]1[C@@H]2C=CO[C@@H](O[C@@H]3O[C@H](CO)[C@@H](O)[C@H](O)[C@H]3O)[C@@H]2[C@@]2(CO)O[C@@H]12 [SPECIOSIDE] — 5.6-fold lower, 13.6 µM

— ChEMBL document CHEMBL4190304, “Peroxynitrite-Scavenging Glycosides from the Stem Bark of Catalpa ovata” (J Nat Prod, 2017)
